Screening data (PubChem)
This is a sample that favours compounds with a hit; in the whole collection about 0.96% have one here.
LAP4 TOR yeast = modulators of TOR pathway LAP4-GFP in S. cerevisiae. S. cerevisiae LAP4-GFP multiplex, flow cytometry GFP, 3 h; median GFP as percent of DMSO wells. GFP response vs DMSO, % at 10 µM. 320,000 compounds, 0.34% hits. AID 2023;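 active = GFP response vs DMSO above a set limit, about the screen mean plus 3 SD, cut at about 150% in these data; inconclusive = under 70 cell events counted for the yeast strain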
MEP2 TOR yeast = modulators of TOR pathway MEP2-GFP in S. cerevisiae | GFP response vs DMSO, % at 10 µM | AID 2016 | S. cerevisiae MEP2-GFP strain, flow cytometry GFP, 3 h; 100% = DMSO control level | 330,000 compounds, 0.51% hits;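 active = GFP response versus DMSO above a set limit, roughly screen mean plus 3 SD, cut at about 180% in these data; inconclusive = fewer than 70 cells counted for a yeast strain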;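 also: median GFP fluorescence of the barcode-gated MEP2-GFP cells per well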
CIT2-GFP yeast = alters CIT2-GFP fluorescence in TOR pathway yeast screen; S. cerevisiae CIT2-GFP strain, flow cytometry, 3 h; 100 means same as DMSO wells; GFP response vs DMSO, % at 10 µM; 320,000 compounds, 0.065% hits; AID 2029;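 active = GFP response relative to DMSO above a set limit, near the screen mean plus 3 SD, cut at about 150% in these data; inconclusive = Fewer than 70 cells measured for a yeast strain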;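 also: ratio of well median GFP fluorescence to mean of DMSO wells on the plate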
RPL19A TOR yeast = yeast TOR pathway RPL19A-GFP modulation | S. cerevisiae RPL19A-GFP strain, flow cytometry, 3 h; stronger effect = lower value | 330,000 compounds, 0.3% hits | percent response vs DMSO, % at 10 µM | AID 2025;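 active = percent response vs DMSO below 50%; inconclusive = fewer than 70 events counted for the yeast strain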;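 also: median channel GFP fluorescence of the barcoded RPL19A-GFP strain; lower means less RPL19A-GFP as with rapamycin TOR inhibition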
AGP1 TOR yeast = yeast TOR pathway AGP1-GFP modulation; S. cerevisiae AGP1-GFP multiplex flow cytometry, 3 h; GFP as percent of DMSO wells; 320,000 compounds, 0.02% hits; GFP response vs DMSO, % at 10 µM;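 active = GFP response relative to DMSO above a set limit, near screen average plus 3 SD, cut at about 150% in these data; inconclusive = fewer than 70 cells counted for the yeast strain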;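 also: median GFP channel fluorescence of the gated AGP1 strain per well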
T cell modulator = T cell immune modulation candidate; 2C CD8+ T cell-vesicle binding, flow cytometry; stronger effect = lower value; response (vesicle binding), % at 7 µM; 330,000 compounds, 0.068% hits; AID 2052;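 active = response, share of CD8 T cells binding vesicles, and their 90th percentile fluorescence all below set limits, cut at about 80% in these data, passing the limit was not always enough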;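 also: values below 100% mean blocked vesicle binding to the CD8+ T cells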
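Also added: QL9-peptide-loaded Drosophila micro-vesicles bearing Ld, ICAM-1 and B7-1; Test system: purified 2C TCR transgenic mouse naive CD8+ T cells; Measured by: cytometric PE anti-B7-1 and Alexa647 anti-CD8 signals after 1% paraformaldehyde fixation; Timing: binding step 1.5 h, 37 °C, antibody labelling 20 min, ice.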
Large screens that a line does not name were inactive; [ ] = another dose, or the depositor's remark.

O=C1CCc2cc(S(=O)(=O)NC3CCCCC3)ccc2N1	none
O=C(c1ccncc1)N1CCN(S(=O)(=O)c2ccc(OC(F)(F)F)cc2)CC1	none
O=C1C(Cl)=C(N2CCCCCC2)C(=O)N1c1ccccc1Cl	none
O=C(CN1C(=O)S/C(=C\c2cccc(Cl)c2)C1=O)NCCCn1ccnc1	MEP2 TOR yeast 707[may fluoresce violet], CIT2-GFP yeast inconclusive, RPL19A TOR yeast 50[may fluoresce violet], AGP1 TOR yeast inconclusive
O=C(CCC1CCCN(C(=O)Cn2cnnn2)C1)NCc1ccccc1F (configuration not stated)	none
CN1Cc2sc(NC(=S)NC(=O)c3ccccc3)c(C#N)c2CC1(C)C	LAP4 TOR yeast 155, CIT2-GFP yeast 161
CC(=O)c1cc(NC(=O)c2ccc(C)cc2)c(=O)oc1C	LAP4 TOR yeast 166 (no result: AGP1 TOR yeast)
CC(=O)c1cc(NC(=O)c2ccccc2)c(=O)oc1C	none
C#CCOCCOCCOCCNc1nc(N2CCN(C(=O)[C@H](CCCCN)n3cc([C@@H](N)CC(C)C)nn3)CC2)nc(N2CCN(C(=O)[C@H](Cc3ccc(O)cc3)n3cc([C@@H](N)CC(C)C)nn3)CC2)n1	none
CCCOc1ccc(N2C(=O)CC(N(C(=O)c3ccco3)c3ccc(OCCC)cc3)C2=O)cc1 (configuration not stated)	T cell modulator 0.0
COc1ccccc1C1CCN(C(=O)c2cccc([N+](=O)[O-])c2)CC1	none
Brc1ccc2c(c1)OCCOCCOc1cc(Br)ccc1OCCOCCOCCO2	LAP4 TOR yeast 219
OCC1(Cc2ccccc2)CCCN(Cc2ccc(-c3ccco3)cc2)C1 (configuration not stated)	MEP2 TOR yeast 328.3[may fluoresce violet], CIT2-GFP yeast inconclusive, RPL19A TOR yeast 36.2[may fluoresce violet]
COc1cccc(/C=C2\CCCCC2=O)c1	MEP2 TOR yeast 426[may fluoresce violet], CIT2-GFP yeast inconclusive, RPL19A TOR yeast 43[may fluoresce violet], AGP1 TOR yeast inconclusive
O=C(CCC(=O)N1CCN(Cc2ccc(F)cc2)CC1)Nc1nnc(C2CCCCC2)s1	none
C#CCOCCOCCOCCNc1nc(N2CCN(C(=O)CCCCCCCCCCNC(=O)[C@H]([C@@H](C)CC)n3cc(CCCCN=C(N)N)nn3)CC2)nc(N2CCN(C(=O)CCCCCCCCCCNC(=O)[C@H](CCCN=C(N)N)n3cc(C[C@@H](C)CC)nn3)CC2)n1	LAP4 TOR yeast 165
Cc1ccc2cc(CCl)c(Cl)nc2c1	MEP2 TOR yeast 791[may fluoresce violet], CIT2-GFP yeast inconclusive, RPL19A TOR yeast 36[may fluoresce violet], AGP1 TOR yeast inconclusive
C#CCOCCOCCOCCNc1nc(N2CCOCC2)nc(N2CCN(C(=O)CCCCCCCCCCNC(=O)[C@H]([C@@H](C)CC)n3cc(CCCCN=C(N)N)nn3)CC2)n1	none
CC1(C)C2CCC(C2)C1(C)NC(=O)CN1CCOCC1 (configuration not stated)	MEP2 TOR yeast 308[may fluoresce violet], CIT2-GFP yeast inconclusive, RPL19A TOR yeast 42[may fluoresce violet], AGP1 TOR yeast inconclusive
CCOC(=O)N1CCC(=NNC(=O)c2cc3ccccc3cc2O)CC1	none
CC(C)c1ccc(OCC(=O)NC2=NCCS2)cc1	none
Cc1cccc(N2CCN(C(=O)COc3ccc4ccc(=O)oc4c3)CC2)c1C	CIT2-GFP yeast inconclusive, RPL19A TOR yeast 41.8[may fluoresce violet]
Cc1ccc(OC2CCN(C(=O)C3CCC(=O)N(C4CC4)C3)CC2)cc1 (configuration not stated)	none
COC(=O)c1cc(CNC(=O)Cc2ccsc2)ccc1OC	MEP2 TOR yeast 298[may fluoresce violet], CIT2-GFP yeast inconclusive
COc1ccc(CCC(=O)NCCOc2ccccc2Cl)cc1	MEP2 TOR yeast 185[may fluoresce violet], CIT2-GFP yeast inconclusive, RPL19A TOR yeast 28[may fluoresce violet], AGP1 TOR yeast inconclusive
COc1ccc(NS(=O)(=O)c2ccc3nc(COc4ccc5ccccc5c4)[nH]c3c2)cc1	none (no result: LAP4 TOR yeast, MEP2 TOR yeast, CIT2-GFP yeast, RPL19A TOR yeast, AGP1 TOR yeast)
CS/C(=N\S(=O)(=O)c1ccccc1)c1ccccc1	none
CCCCNC(=O)c1ccc2c(SCC(=O)O)c3c(nc2c1)CCCC3	MEP2 TOR yeast 185.1
Cc1nc(SCC(=O)N2CCCC2=O)nc(C)c1C	none
O=c1c(Cl)c(O)c2cccc3c4ccccc4n1c23	none
CCOC(=O)Cn1nc(-c2ccc(Cl)cc2)ccc1=O	none (no result: AGP1 TOR yeast)
C=CCN(CC=C)C(=O)CCc1nnc(CCc2c[nH]c3ccccc23)o1	none
C#CCOCCOCCOCCNc1nc(N2CCN(C(=O)CCCCCCCCCCNC(=O)[C@H](CO)n3cc(CCCCCN)nn3)CC2)nc(N2CCN(C(=O)CCCCCCCCCCNC(=O)[C@H](CCCN=C(N)N)n3cc(C[C@@H](C)CC)nn3)CC2)n1	LAP4 TOR yeast 162
CCOc1ccccc1NC1=C(Cl)C(=O)N(c2ccc(OC)cc2)C1=O	none
Cc1cccc(N(CC(=O)NC2CCCC2)C(=O)CNC(=O)c2ccco2)c1C	none
CCCCN(C(=O)CCC(=O)Nc1cc(C)on1)C(C(=O)NC1CCCC1)c1ccccc1OCC (configuration not stated)	MEP2 TOR yeast 420[may fluoresce violet], CIT2-GFP yeast inconclusive, AGP1 TOR yeast inconclusive
COc1cc(C(=O)OCC(=O)N2CCCC2)cc(OC)c1OC	MEP2 TOR yeast 324[may fluoresce violet], CIT2-GFP yeast inconclusive, RPL19A TOR yeast 47[may fluoresce violet] (no result: AGP1 TOR yeast)
CC1CN(C(=O)COC(=O)c2ccc(O)cc2)CC(C)O1 (configuration not stated)	MEP2 TOR yeast inconclusive, CIT2-GFP yeast inconclusive, RPL19A TOR yeast 23[may fluoresce violet], AGP1 TOR yeast inconclusive
Cc1ccc(NC(=O)COC(=O)CCc2c[nH]c3ccccc23)c(C)c1	T cell modulator 0.0
CCOC(=O)CC1C(=O)NCCN1C(=O)c1ccc(Cl)c(Cl)c1 (configuration not stated)	none
CCOC(=O)C(NC(C)=O)C(=O)Nc1ccc(C)cc1C (configuration not stated)	none
COc1cccc(CN(C)C(=O)CCNC(=O)c2ccco2)c1	none
O=C1c2ccccc2C(=O)c2c([N+](=O)[O-])ccc(O)c21	LAP4 TOR yeast 154.2
CCOC(=O)C1CCCN(C(=O)c2ccc(-c3ccc([N+](=O)[O-])cc3)o2)C1 (configuration not stated)	LAP4 TOR yeast 168.6
NC(=O)c1cccc(NC(=O)CCCCC(=O)Nc2cccc(C(N)=O)c2)c1	MEP2 TOR yeast 645[may fluoresce violet], CIT2-GFP yeast inconclusive, RPL19A TOR yeast 23[may fluoresce violet], AGP1 TOR yeast inconclusive
Cc1ccc(NS(=O)(=O)c2ccc(-n3cccn3)cc2)c(C)c1	none
Cc1nnc(N2CCCC(C(=O)NCc3ccc(OC(C)C)cc3)C2)c2nn(-c3ccccc3)c(C)c12 (configuration not stated)	MEP2 TOR yeast 253[may fluoresce violet], CIT2-GFP yeast inconclusive, RPL19A TOR yeast 48[may fluoresce violet], AGP1 TOR yeast inconclusive
COc1ccc(C(=O)Nc2nc(CC(=O)NCCc3ccccc3OC)cs2)cc1	none
COc1ccc(NC(=O)Cc2ccsc2)c(OC)c1	MEP2 TOR yeast 343[may fluoresce violet], CIT2-GFP yeast inconclusive, RPL19A TOR yeast 46[may fluoresce violet], AGP1 TOR yeast inconclusive
COCCn1ccc2c(OCC(=O)NCCc3ccccc3)cccc2c1=O	none
COc1ccc2nc(NC(=O)CSc3nc4ccccc4o3)sc2c1	none
O=C(Nc1ccc(Cl)cc1Cl)c1ccc2c(c1)OCCO2	none
